# Published values collected from several papers.
# Protocols differ between the studies behind these lines.
# Target: Ephrin type-A receptor 2 (EPHA2, Homo sapiens, UniProt P29317)
SMILES,read-out,action,technique,tested at,measurement,result
Cc1nn(C)cc1-c1nc2c(N3CCN(Cc4ccc(Cl)cc4)CC3)c(Cl)cnc2[nH]1,binding,,competition with immobilised ligand,1 µM,remaining binding,100%
COc1ncccc1-c1cnn2ccc(N3CCN(C(=O)OC(C)C)CC3)nc12,binding,,competition with immobilised ligand,1 µM,remaining binding,79%
COc1cc(Nc2ncc(F)c(Nc3ccc4c(n3)NC(=O)C(C)(C)O4)n2)cc(OC)c1OC,binding,,competition with immobilised ligand,10 µM,inhibition,90%
Cn1cc(-c2cccc(N3CCc4c(sc5c4CC(C)(C)C5)C3=O)c2CO)cc(Nc2ccncn2)c1=O,enzyme activity,inhibitor,,1 µM,inhibition,16%
Cn1cncc1[C@@](O)(COc1ccc(C#N)cc1-c1ccc(OC(F)(F)F)cc1)c1ccc(C#N)cc1,cell-free assay,,competition with immobilised ligand,1 µM,remaining binding,89%
Cn1cc(-c2cc(F)cc(N3CCn4c(cc5c4CCCC5)C3=O)c2CO)cc(Nc2ccc(N3CCN(C4COC4)CC3)cn2)c1=O,enzyme activity,inhibitor,,0.1 µM,inhibition,-1%
CC(C)(C)c1cc(C=C(C#N)C#N)cc(Br)c1O,enzyme activity,inhibitor,,0.5 µM,remaining activity,105%
N#CC1(c2ccccn2)CCN(Cc2cc(C(=O)O)c(=O)n3ccccc23)CC1,cell-free assay,,competition with immobilised ligand,1 µM,remaining binding,83%
O=c1[nH]c2ccccc2n1C1CCN(Cc2ccc(-c3[nH]c4cc5ncnc5cc4nc3-c3ccccc3)cc2)CC1,cell-free assay,,,0.5 µM,remaining signal,103%
Nc1ncc(-c2nc(N3CCOCC3)nc(N3CCOCC3)n2)c(C(F)F)n1,cell-free assay,,competition with immobilised ligand,10 µM,remaining binding,94%
